The source of these data is ChEMBL document CHEMBL1926538, “3,5-Disubstituted-thiazolidine-2,4-dione analogs as anticancer agents: design, synthesis and biological characterization” (Eur J Med Chem, 2012).

Broadly, the IC50 is the concentration that inhibits the measured activity by half.

Active and inactive are the calls of the source. No cut-off for these calls is given here. Bounds are passed on as bounds.

Test [1] deals with U-937. As to the kind of experiment: Growth inhibition of human U937 cells after 24 hrs by MTS assay. The test is classed as functional, cell-based. The following applies: U-937, 24 h. In a few lines: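 Cells in RPMI 1640 with 10% heat-inactivated FBS, seeded 2 × 10⁴ cells/well and exposed 24 h. MTS reagent added, then 1 h further incubation at 37 °C, 5% CO₂. Formazan absorbance read at 490 nm. Viability expressed as percentage of untreated controls.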

The subject of test [2] is U-937. As to the kind of experiment: Cell cycle arrest in human U937 cells assessed as accumulation at G2/M-phase after 24 hrs by propidium iodide staining-based flow cytometric analysis in presence of MEK inhibitor PD184352. The test is classed as functional. In a few lines: (§1)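 Cells cultured in RPMI 1640 with 10% FBS and treated 24 h at the indicated concentrations. Stained with propidium iodide for 4 h at 4 °C in the dark. Flow cytometry gave the percentage of cells in G₀/G₁, S, G₂/M and sub-G₁ phases.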
A general note: In flow cytometry, cells or beads pass a laser one at a time.

The test system of test [3] is U-937. As to the kind of experiment: Cell cycle arrest in human U937 cells assessed as decrease in S-phase population after 24 hrs by propidium iodide staining-based flow cytometric analysis in presence of MEK inhibitor PD184352. The test is classed as functional. The gist of the method:
as §1

The target of test [4] is RAF proto-oncogene serine/threonine-protein kinase (Homo sapiens) (UniProt P04049). As to the kind of experiment: Inhibition of raf-mediated ERK phosphorylation in human U937 cells at 0.3 to 30 uM after 1 hr by Western blot analysis. Type of test: cell-based. The following applies: U-937. The gist of the method: (§2)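 Cells in RPMI 1640 with 10% heat-inactivated FBS, 37 °C, 5% CO2; treated in growing medium (DU145 24 h; U937 1 h at 5 × 10⁵/mL). Lysed by sonication in SDS sample buffer with protease inhibitors plus 1 mM orthovanadate and pyrophosphate, boiled 5 min. Blots blocked in 5% milk, primary antibodies 1:1000 overnight at 4 °C, HRP secondary 1:2000, chemiluminescence; α-tubulin loading control.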

The target is the same in test [5]. As to the kind of experiment: Inhibition of raf-mediated MEK phosphorylation in human U937 cells at 0.3 to 30 uM after 1 hr by Western blot analysis. The test is classed as cell-based. The following applies: U-937. The gist of the method: as §2
For orientation: A western blot detects proteins with antibodies after separation by electrophoresis.

For test [6], the system named is U-937. As to the kind of experiment: Inhibition of PI3K-mediated Akt phosphorylation in human U937 cells at 0.3 to 30 uM after 1 hr by Western blot analysis. The test is classed as cell-based.
Test [7] relates to U-937. As to the kind of experiment: Growth inhibition of human U937 cells at 320 uM after 72 hrs by MTS assay. Type of test: functional, cell-based. The gist of the method:
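U937 cells exposed 72 h, with or without AICA 320 µM, then MTS added. Absorbance read at 490 nm, expressed as percentage of untreated controls. Data are mean percentage viability, n = 6, error bars SEM.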
(Tetrazolium assays rely on reduction of a dye to a coloured formazan, in cell work by metabolically active cells.)

RAF proto-oncogene serine/threonine-protein kinase (Homo sapiens), sequence (P04049 whole entry): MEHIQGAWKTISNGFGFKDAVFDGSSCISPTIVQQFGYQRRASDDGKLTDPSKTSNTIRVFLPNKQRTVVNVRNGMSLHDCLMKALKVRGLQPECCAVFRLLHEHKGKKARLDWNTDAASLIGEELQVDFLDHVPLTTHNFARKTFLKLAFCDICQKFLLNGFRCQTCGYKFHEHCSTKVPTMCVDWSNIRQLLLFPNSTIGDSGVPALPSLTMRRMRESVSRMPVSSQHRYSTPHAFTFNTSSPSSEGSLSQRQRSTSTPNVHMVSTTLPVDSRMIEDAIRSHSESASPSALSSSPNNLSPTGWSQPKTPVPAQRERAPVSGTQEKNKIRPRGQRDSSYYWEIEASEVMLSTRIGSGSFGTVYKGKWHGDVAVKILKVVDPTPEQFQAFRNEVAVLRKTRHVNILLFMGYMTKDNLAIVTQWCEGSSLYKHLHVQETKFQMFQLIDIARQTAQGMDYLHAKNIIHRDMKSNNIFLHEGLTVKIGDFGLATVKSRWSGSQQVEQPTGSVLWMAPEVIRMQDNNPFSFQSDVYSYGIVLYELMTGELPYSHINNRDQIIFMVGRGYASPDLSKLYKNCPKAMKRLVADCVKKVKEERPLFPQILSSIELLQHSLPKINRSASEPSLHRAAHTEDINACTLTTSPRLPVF

`NCCN1C(=O)S/C(=C\CCc2ccc(S(N)(=O)=O)cc2)C1=O` gave an IC50 in test [1] of over 30 µM.

Regarding `O=C(NOCC1CC1)c1ccc(F)c(F)c1Nc1ccc(I)cc1Cl`, the result in test [2] and in test [3] was Active.

`O=C(O)CN1C(=O)S/C(=C\CCc2ccccc2)C1=O` returned a concentration for half-maximal inhibition (IC50) in test [1] of over 30 µM.

`CCOc1ccccc1CC/C=C1\SC(=O)N(CCN)C1=O`: the 50% inhibitory concentration (IC50) in test [1] is 11.3 µM.

For the molecule `NCCN1C(=O)S/C(=C\CCc2c[nH]c3ccccc23)C1=O`, in test [1], the half-inhibitory concentration (IC50) came out at 29.5 µM.

Regarding `NCCN1C(=O)S/C(=C\CCc2ccccc2)C1=O`, the inhibition entry in test [4], in test [5] and in test [6] was “inactive” each time. Also, in test [1], the IC50 was determined as 10.4 µM.

Turning to `NCCN1C(=O)c2ccc(Cc3ccccc3)cc2C1=O`, the IC50 in test [1] is over 30 µM.

In turn, `CS(=O)(=O)Nc1ccc(CC/C=C2\SC(=O)N(CCN)C2=O)cc1` returned an IC50 in test [1] of over 30 µM.

In test [1], `O=C1S/C(=C\CCc2ccccc2)C(=O)N1CCO` displayed a concentration for half-maximal inhibition (IC50) of 11.3 µM.

As for `NCCN1C(=O)S/C(=C\CCc2ccc([N+](=O)[O-])cc2)C1=O`, the IC50 in test [1] was over 30 µM.

Regarding `NC(=O)c1[nH]cnc1N`, in test [7], the “growth inhibition (GI)” value was “inactive”.

`NCCN1C(=O)S/C(=C\CCc2ccc(Cl)cc2)C1=O` showed an IC50 in test [1] of 21.2 µM.

On to `NCCN1C(=O)SC(CCCc2ccccc2)C1=O` (racemic), for which the inhibition result in test [4], in test [5] and in test [6] was “inactive” in each case. The molecule also registered an IC50 in test [1] of over 30 µM.

`NCCN1C(=O)S/C(=C\CCc2cccc([N+](=O)[O-])c2)C1=O`: the midpoint of inhibition in test [1], the IC50, lay at 24.4 µM.

In turn, `O=C1S/C(=C\CCc2ccccc2)C(=O)N1CCN1CCOCC1` registered an IC50 in test [1] of over 30 µM.

In turn, `COc1ccc(CC/C=C2\SC(=O)N(CCN)C2=O)cc1` displayed an IC50 in test [1] of 9.4 µM.

The molecule `NCCN1C(=O)S/C(=C\CCc2ccc3[nH]ccc3c2)C1=O` displayed a half-maximal inhibitory concentration (IC50) in test [1] of 27.7 µM.

`CCOc1ccc(CC/C=C2\SC(=O)N(CCN)C2=O)cc1` displayed an IC50 in test [1] of 9.6 µM.

On to `CCOc1cccc(CC/C=C2\SC(=O)N(CCN)C2=O)c1`, for which, in test [1], the half-maximal inhibitory concentration (IC50) worked out at 10 µM.

With `NCCN1C(=O)S/C(=C\CCc2cccnc2)C1=O`, the IC50 in test [1] was over 30 µM.

`CC/C=C1\SC(=O)N(CCN)C1=O` registered an IC50 in test [1] of over 30 µM.

Consider `NCCN1C(=O)S/C(=C\CCC2CC2)C1=O`, for which the IC50 in test [1] worked out at 14.1 µM.
